# MrgX1 PAM = allosterically activates human MrgX1 receptor signaling; Q96LB2; actives 0.63% (n = 310,000); MrgX1-HEK293, Fluo-4 calcium flux, FDSS; active compounds read high; AID 588675; B-score at 10 µM;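 active = plate-corrected calcium response at least 3 library SD above typical, normal starting fluorescence, not activating the receptor alone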;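 note: compound read alongside a low EC10 to EC30 dose of BAM8-22 agonist; peak minus trough fluorescence over baseline measured at the second addition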
# Target sequence (Q96LB2 whole entry, looked up): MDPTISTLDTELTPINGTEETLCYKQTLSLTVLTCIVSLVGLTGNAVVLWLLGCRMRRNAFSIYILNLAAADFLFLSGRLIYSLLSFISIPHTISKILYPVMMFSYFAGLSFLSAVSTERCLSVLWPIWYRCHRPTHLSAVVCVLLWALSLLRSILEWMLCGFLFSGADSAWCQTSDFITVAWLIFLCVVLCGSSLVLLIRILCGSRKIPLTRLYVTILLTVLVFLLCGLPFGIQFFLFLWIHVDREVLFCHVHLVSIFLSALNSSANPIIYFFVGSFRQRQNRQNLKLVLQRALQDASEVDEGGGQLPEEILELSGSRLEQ
# RGS4 act = RGS4 potentiation or activation; HEK293 M3R/inducible RGS4, carbachol calcium flux Fluo4; active compounds read low; B-score at 10 µM; actives 0.92% (n = 310,000); AID 463111;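 active = B-score of the integrated calcium signal more than 4 SD below the library mean, with starting fluorescence not abnormally high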;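 note: negative B-score means reduced calcium response which marks RGS4 activation or potentiation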
#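 Assay system: Inducible-RGS4 HEK293 cells carrying M3 receptor | Schedule: Compound preincubation 20 min at room temperature before agonist | Signal: Kinetic calcium fluorescence imaging with Fluo4-AM dye, 2 µM | Read-out basis: B score from integrated fluorescence ratio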
# MrgX1 agonist = human MrgX1 receptor agonism, primary screen | Q96LB2 | MrgX1-HEK293 cells, Fluo-4 calcium fluorescence, agonist mode; active compounds read high | actives 0.44% (n = 310,000) | B-score at 10 µM;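 active = calcium response B-score plate-corrected fluorescence ratio at least 3 library SD, with starting fluorescence B-score inside 5 SD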
#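 Material: MrgX1-expressing HEK293 cells / Dosing: compound as first of three additions / Incubation: overnight seeding, then 1 h dark dye loading / Signal: Fluo-4 NW calcium fluorescence / Evaluation: B-scored fluorescence response ratio / Benchmarks: positive and negative control wells on each plate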
# RGS4 block = human RGS4 inhibition. P49798. HEK293 M3R/RGS4 inducible, Fluo-4 calcium flux; active compounds read high; triggered by carbachol at its EC20. B-score at 10 µM. actives 0.45% (n = 310,000);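 active = B-score, a plate-corrected calcium signal, over three deviations above library mean, with baseline fluorescence within five deviations of library mean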;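 note: RGS4 expression induced by doxycycline in cells with stable M3 receptor; B-score is computed from the integrated fluorescence ratio over baseline after carbachol; higher B-score means a larger calcium signal and so more RGS4 inhibition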
# Target sequence (P49798 whole entry, looked up): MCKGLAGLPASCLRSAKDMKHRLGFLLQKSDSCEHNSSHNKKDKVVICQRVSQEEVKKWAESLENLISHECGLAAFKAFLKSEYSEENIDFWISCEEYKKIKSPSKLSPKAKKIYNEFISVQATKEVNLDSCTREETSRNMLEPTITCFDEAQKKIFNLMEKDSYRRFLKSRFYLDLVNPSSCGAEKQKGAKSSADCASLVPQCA
# MrgX1 antagonist = blocks BAM8-22 activation of human MrgX1 receptor | actives 1.3% (n = 310,000) | B-score at 10 µM | MRGX1-HEK293 calcium flux, Fluo-4, BAM8-22 antagonism; active compounds read low | AID 588676;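 active = calcium-response B-score plate-corrected more than 3 library SD below zero, starting fluorescence within 5 deviations, no agonist response on first addition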;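 note: peak minus trough fluorescence over baseline after final BAM8-22 challenge near maximal dose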
# The depositor's hits bear a star; i = inactive; . = no result given. An excerpt weighted towards active compounds, which were near 3.5% of everything screened.
SMILES,MrgX1 PAM,RGS4 act,MrgX1 agonist,RGS4 block,MrgX1 antagonist
CCCCCCn1c(COc2ccccc2F)nnc1SCC(=O)c1c(N)n(C)c(=O)n(C)c1=O,i,i,i,i,i
c1ccc(COc2ccc(OCCCCN3CCCC3)cc2)cc1,i,-8.8*,i,i,i
Cn1cnc2cc(NCc3ccc(Cl)cc3)ccc21,i,i,i,i,i
COc1ccc(C(=O)/C=C/c2ccc(N3CCCCC3)c([N+](=O)[O-])c2)c(OC)c1,14*,i,i,i,i
O=C(N/N=C/c1ccccc1)C1CCCN1C(=O)c1cc([N+](=O)[O-])cc([N+](=O)[O-])c1 (stereo unspecified),i,i,i,i,i
O=C(NN1C(=O)C2C(c3ccccc3)C=CC(c3ccccc3)C2C1=O)c1cccc(Br)c1 (stereo unspecified),i,-10*,i,i,i
O=C(O)CC1(c2ccc(F)cc2)C2CC3CC(C2)CC1C3 (stereo unspecified),i,i,i,i,-6.7*
CC(=O)Nc1nc(C)c(-c2csc(Nc3cccc(C(C)=O)c3)n2)s1,i,-7.5*,i,i,i
COCCNc1oc(/C=C/c2ccccc2OC)nc1S(=O)(=O)c1ccccc1,6.9*,i,i,i,i
CCN1CCc2nc3sc(C(=O)N4CCc5ccccc5C4)c(N)c3cc2C1,i,i,i,i,i
COc1ccc(C(=O)NCC(=O)N/N=C(\C)Cc2ccccc2)cc1,7*,i,i,i,i
C/C(=N/NC(=O)C1CCCN1C(=O)c1ccc([N+](=O)[O-])cc1)c1ccc(Br)cc1 (stereo unspecified),.,i,.,i,.
c1ccc(CNc2ccccn2)cc1,i,i,i,i,i
Cn1nc(C(=O)NCCOc2ccccc2)c2ccccc2c1=O,10*,i,i,i,i
O=C(Nc1ccc2c(c1)OCO2)Nc1ccc2c(c1)OCO2,i,i,i,i,i
COC(=O)Cn1c(=NC(=O)c2nc3ccccc3s2)sc2cc(S(C)(=O)=O)ccc21,i,i,i,i,-5.2*
CCC[C@H](CN[C@@H](CNC)[C@H](C)CC)NCCc1cc(C(F)(F)F)cc(C(F)(F)F)c1,i,i,i,i,i
O=C(NCc1ccccc1)c1cccc(COc2ccc(Cl)cc2)c1,i,i,i,i,i
CC(OC(=O)c1cc(S(=O)(=O)N2CCOCC2)ccc1F)C(=O)NC1CCCCC1C (stereo unspecified),i,i,i,i,i
Cc1ccc(NC(=O)CCS(=O)(=O)c2cccc3nonc23)c(Br)c1,i,i,i,i,i
COC(=O)c1cccc(Cn2c(Cl)c(/C=N/Nc3ccccc3C)sc2=O)c1,i,i,i,i,-8.1*
COc1cc(C(=O)NNC(=S)NC(=O)c2ccc3c(c2)OCO3)cc(OC)c1OC,i,i,i,i,i
CC1=NOC(=O)/C1=C\c1ccc(-c2cccc(Cl)c2)o1,i,-8.9*,i,i,i
COc1cc(OC)cc(C(=O)Nc2ccccc2-c2nnn(CC(=O)Nc3cc(C)on3)n2)c1,i,i,i,i,i
O=C1COc2ccc(S(=O)(=O)NCCc3ccccc3)cc2N1,i,i,i,i,i
SMILES,MrgX1 PAM,RGS4 act,MrgX1 agonist,RGS4 block,MrgX1 antagonist
Cc1cc2oc(=O)cc(CN3CCCCC3C)c2cc1C(C)C (stereo unspecified),i,i,i,i,i
O=C(c1ccc(F)cc1)N1CCN(S(=O)(=O)c2ccc(Br)cc2)CC1,i,i,i,i,i
Cc1cccnc1NC(=O)c1ccc(COc2ccccc2)o1,i,i,i,i,i
COCc1ccc(C(=O)N(C)CC2CCCN(CCc3ccc(OC)cc3)C2)o1 (stereo unspecified),i,-7.5*,i,i,i
O=C(c1ccccc1)c1ccc(OCCCN2CCCCC2)cc1,i,-7.2*,i,i,i
Cc1ccccc1S(=O)(=O)Cc1ccc(C(=O)N2CCN(c3cccc(C)c3C)CC2)o1,i,-7.2*,i,i,i
NC(=O)Cn1nc2sc3ccccc3n2c(=O)c1=O,i,i,i,i,i
CC1CC(C)CN(C(=O)c2nn(C)c3c2CS(=O)(=O)c2ccccc2-3)C1 (stereo unspecified),i,i,i,i,i
C/C(CC(=O)Nc1cccc(F)c1)=N\NC(=O)c1ccncc1,i,i,i,i,i
CC(C(=O)NCc1ccco1)c1ccc([N+](=O)[O-])cc1 (stereo unspecified),i,i,i,i,-4.5*
CCOc1cc(CNCCO)cc(Br)c1OCc1ccc(Cl)cc1Cl,i,-7.7*,i,i,i
Cc1cc(C)nc(/N=C(\N)Nc2cccc([N+](=O)[O-])c2)n1,i,i,41*,i,i
CCOc1ccccc1CNC(=O)C1CCCN(c2nnc(C)c3c(C)n(-c4ccccc4)nc23)C1 (stereo unspecified),i,i,i,i,i
COc1ccccc1CC(=O)N1CCN(C(=O)c2ccco2)CC1,i,i,i,i,i
COc1cc2ncc(S(=O)(=O)c3ccccc3)c(N3CCCC(C)C3)c2cc1OC (stereo unspecified),i,-7.3*,i,i,i
CCOc1ccc(C2C(C#N)=C(N)N3C(=C2C#N)Sc2ccccc23)cc1 (stereo unspecified),i,i,i,i,-4.8*
CCN(CC)c1nc(SCCOC(=O)Nc2ccccc2)nc(N(CC)CC)n1,i,-8.8*,i,i,i
CCC(=O)Nc1ccc(N/C(N)=N/c2nc(C)cc(C)n2)cc1,i,i,i,i,i
O=c1cc(-c2ccccc2)c2c(O)cc(O)cc2o1,i,i,29*,i,i
COc1cc(NC(=O)c2cc(-c3ccccc3Cl)on2)cc(OC)c1OC,i,i,i,i,i
CC1=NOC(=O)/C1=C\c1ccc(-c2ccc(Br)cc2)o1,.,i,.,i,.
Cc1cccc(C)c1OCc1cc(C(=O)N2CCC(C3CCCCC3)C2)no1 (stereo unspecified),i,-7.6*,i,i,i
O=C1C(Cl)=C(NCCCO)C(=O)c2ccccc21,i,i,i,i,i
Cc1cc(C)c2c(=O)n(CC(=O)Nc3cccc(Cl)c3C)sc2n1,9.5*,i,i,i,i
O=c1/c(=C/c2ccccn2)sc2nc3ccccc3n12,i,.,i,.,i

# Compound activity (PubChem)
